# High-throughput results: PubChem BioAssay, several laboratories
# Shown are actives, neighbours in structure and some others; about 2.1% of the full set was active somewhere.
# zVAD death inh: blocks zVAD induced death of L929 cells. L929 zVAD necroptosis rescue, ATP luminescence, 24 h; with zVAD 60 µM. viability rescue, % at 10 µM. 220,000 tested, 0.38% active. AID 1377;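 active means activation, scaled between plate controls, above about 75%, limit read from the data; inactive means activation under that limit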;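 further: 0% = zVAD with DMSO and 100% = DMSO alone without zVAD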
# Pf gamet viab: P. falciparum stage V gametocyte viability inhibition; P. falciparum stage V gametocytes, ATP luminescence, 24 h; inhibition, % at 10.9 µM; 150,000 tested, 0.065% active;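 active means inhibition above the mean plus 3 SD of compounds within the control limits, set per campaign, cut at about 38% in these data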;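 further: 0% = DMSO wells and 100% = medium only without gametocytes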
# TNF death inh: inhibitors of TNF-alpha induced necroptosis in Jurkat FADD-/- cells; Jurkat FADD-/- TNF necroptosis rescue, ATP luminescence, 24 h; 0 = TNF only, 100 = no-TNF cells; 220,000 tested, 0.068% active; AID 463075; activation (protection from cell death), % at 10 µM;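 active means activation, meaning protection from cell death, of at least 50% relative to plate controls; inactive means activation below 50%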;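 further: necroptosis triggered by 40 ng/mL TNF-alpha added together with compound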
# Wee1 degr inh: inhibitors of human Wee1 degradation; P30291; HeLa Luc-Wee1K328M stability, luciferase luminescence; 100% = proteasome inhibitor MG132 effect; reporter increase, % at 5 µM; 220,000 tested, 1.2% active; AID 1321;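 active means activation above the mean of all tested compounds plus 3 SD, set per screening run, cut at about 8.8% in these data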;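 further: cells exposed to compound for 20 h before luminescence read; 0% = DMSO alone and 100% = MG132 at 30 µM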
# Target sequence (P30291 whole entry K328M): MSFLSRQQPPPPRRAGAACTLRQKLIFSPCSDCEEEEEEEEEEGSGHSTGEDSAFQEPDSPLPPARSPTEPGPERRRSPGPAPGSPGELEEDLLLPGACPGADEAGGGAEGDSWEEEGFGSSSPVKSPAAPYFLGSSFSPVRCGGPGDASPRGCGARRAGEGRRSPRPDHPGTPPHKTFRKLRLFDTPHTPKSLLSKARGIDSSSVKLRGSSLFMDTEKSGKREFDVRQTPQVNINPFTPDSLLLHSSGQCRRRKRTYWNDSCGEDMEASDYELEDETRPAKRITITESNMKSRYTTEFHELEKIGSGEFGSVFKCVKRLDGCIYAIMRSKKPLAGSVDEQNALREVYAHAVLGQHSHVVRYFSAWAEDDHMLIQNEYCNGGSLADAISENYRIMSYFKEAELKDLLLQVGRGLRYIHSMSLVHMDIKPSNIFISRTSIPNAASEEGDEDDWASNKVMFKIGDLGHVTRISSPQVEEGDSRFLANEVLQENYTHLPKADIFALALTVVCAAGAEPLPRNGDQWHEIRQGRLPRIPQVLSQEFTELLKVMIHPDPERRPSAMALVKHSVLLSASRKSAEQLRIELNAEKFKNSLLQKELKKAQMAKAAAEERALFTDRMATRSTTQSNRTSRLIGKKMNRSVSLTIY
# RBBP9 inh: inhibitors of human serine hydrolase RBBP9 | inhibition, % at 7.94 µM | O75884 | 220,000 tested, 0.2% active | recombinant RBBP9, FP-Rh probe fluorescence polarization;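 active means inhibition above the campaign mean of all tested compounds plus 3 SD, cut at about 14% in these data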;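 further: plate controls were DMSO wells with RBBP9 for no effect and wells lacking RBBP9 protein for full effect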
#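 Assay system: recombinant human RBBP9; Reagent: Serine-hydrolase probe FP-Rh, 375 nM pre-mixing; Doses: 7.94 µM single dose, 0.794% DMSO; Incubation: 30 min then 45 min, 25 °C; Detection: fluorescence polarization (mP), excitation 525 nm, emission 598 nm; Evaluation: percent inhibition from mP, scaled between DMSO and no-protein wells.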
# Calpain2 inh: inhibitors of pig calpain II | purified calpain II, fluorogenic peptide substrate, 30 min | inhibition, % at 16 µM | 220,000 tested, 0.37% active | AID 1236;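 active means inhibition above about 50%, limit read from the data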
# Active calls of the source: *; i = inactive; . = not tested or not shown.
SMILES,zVAD death inh,Pf gamet viab,TNF death inh,Wee1 degr inh,RBBP9 inh,Calpain2 inh
CC(=O)Nc1ccccc1NC(=O)C/C(C)=N/NC(=O)c1ccncc1,0,6,-1,9.3*,-5,21
CC(C)(C)c1ccc(NC(=O)Nc2ccc(F)cc2)cc1,71,21,4,9.6*,-5,9
CC1CCCCC1NC(=O)c1ccc(S(=O)(=O)NCC2CCCO2)cc1 (stereo not drawn),0,-6,1,0,-7,13
O=Cc1ccc(-c2cccc([N+](=O)[O-])c2)o1,2,-31,-1,10*,-6,8
COc1ccc(N2CCN(C(=O)CN(C3CCCCC3)S(C)(=O)=O)CC2)cc1,2,.,1,9.1*,-2,-5
CCCn1nnnc1NCc1c(F)cccc1Cl,1,-15,1,-2,-9,-18
COc1ccc(N(C(=O)Cn2nnc(-c3ccc(Cl)cc3)n2)C(C(=O)NCC2CCCO2)c2ccc(C)cc2)cc1 (stereo not drawn),0,8,-2,0,-1,27
O=C(CN1CCCCCC1=O)N1CCN(S(=O)(=O)c2cccs2)CC1,-1,6,0,-1,0,-18
Cn1nnnc1NCc1c(F)cccc1Cl,0,.,-1,10*,2,-3
COc1ccc(/C(N)=N/OC(=O)c2cccs2)cc1,1,-3,3,10.0*,-5,-3
CCCCOc1ccc(CSCCNC(=S)Nc2ccccc2)cc1,0,-5,-4,-1,-11,3
Cc1ccccc1CN(CC1CCC(C(=O)O)CC1)C(=S)Nc1ccccc1F (stereo not drawn),-1,-13,0,-1,-6,-9
O=C(NC(=O)c1ccccc1Cl)Nc1ccc(-c2cnco2)cc1,1,-9,0,10.0*,-15,2
Cc1ccc(NC(=O)CCNS(=O)(=O)c2cc(Br)cnc2N)cc1Cl,.,.,4,2,-9,2
CC(NC(=S)Nc1ccccc1Cl)C(c1ccccc1)N1CCOCC1 (stereo not drawn),.,-2,3,9.2*,1,7
CCNS(=O)(=O)c1ccc(CCC(=O)NCc2ccncc2)cc1,.,9,.,.,.,.
COc1ccc(/C=C/C(=O)c2ccc(O)cc2)cc1,0,.,1,-1,2,2
COc1cc(/C=C2\COC/C(=C\c3cc(OC)c(OC)c(OC)c3)C2=O)cc(OC)c1OC,14,-5,9,127*,0,-4
O=C(CN1CCCCC1)Nc1ccc(NC(=O)c2ccccc2Cl)cc1Cl,3,10,0,0,-5,-7
CC(=O)C1=C(O)C(=O)N(c2ccc(O)cc2)C1c1ccc([N+](=O)[O-])cc1 (stereo not drawn),1,-11,0,9.3*,1,-6
Cc1cc(N2CCN(C(=O)c3ccco3)CC2)n2nc(-c3cccc(Cl)c3)cc2n1,1,-32,1,9.2*,-2,-94
O=C1c2ccccc2-c2nnc(-c3ccc(F)cc3)cc21,-1,.,-7,9.8*,-4,-30
Cn1cc([N+](=O)[O-])c(C(=O)NCc2cc3cc(Cl)ccc3[nH]2)n1,.,.,-1,0,-13,4
CCOC(=O)C1=C(N)n2c(s/c(=C\c3ccncc3)c2=O)=C(C(=O)OCC)C1c1ccncc1 (stereo not drawn),0,1,-2,0,-3,-95
O=C1CN(O)C=C2N=c3ccccc3=C2N1c1ccc([N+](=O)[O-])cc1,0,0,1,1,3,58*
SMILES,zVAD death inh,Pf gamet viab,TNF death inh,Wee1 degr inh,RBBP9 inh,Calpain2 inh
COc1ccc(-c2nc3ccccc3c(C(=O)Nc3ccc(S(=O)(=O)Nc4cc(C)on4)cc3)c2C)cc1,-1,.,-1,-3,3,-89
CCOC(=O)N1CCN(C(=O)c2ccc(N(Cc3ccc(C)cc3)S(C)(=O)=O)cc2)CC1,-1,16,-2,4,-5,2
O=C(O)CSc1cccc[n+]1[O-],1,-5,-1,-3,4,-1
COc1ccc(CNC(=O)C(=O)NCCCn2ccnc2)cc1,2,.,-1,-4,-8,-36
CNC(=O)c1ccc(OCc2ccccc2)c(OC)c1,0,-6,0,-2,0,-5
Cc1cc(C(=O)Nc2ccon2)ccc1[N+](=O)[O-],.,-8,.,.,.,.
CCc1cc(=O)oc2cc(OCC(N)=O)c(Cl)cc12,0,.,0,0,4,-141
O=Cc1ccc(-c2ccc([N+](=O)[O-])cc2Cl)o1,2,-19,0,1,-9,46
COc1ccc(-c2cc(C(F)(F)F)n3nc(C(=O)NCCCN4CCOCC4)cc3n2)cc1,1,-75,1,10*,-3,i
O=C1/C(=C/c2ccc([N+](=O)[O-])cc2)C=C(c2ccccc2)N1c1ccc(O)cc1,0,.,-6,2,0,6
Cc1ccc(CN(c2ccc(C(=O)N3CCOCC3)cc2)S(C)(=O)=O)cc1,0,.,0,10.0*,-11,4
COc1ccc(N2CCN(C(=O)c3ccc(NS(=O)(=O)c4cccs4)cc3)CC2)cc1,1,-18,2,9.0*,-11,7
C/C(=N\NC(=O)c1n[nH]c2c1CCC2)c1ccco1,-1,-9,-5,9.3*,-3,4
CCOC(=O)C1=C(N)n2c(s/c(=C\c3cccnc3)c2=O)=C(C(=O)OC)C1c1cccnc1 (stereo not drawn),0,-2,-1,10*,2,.
Cc1ccc(N(C(=O)c2ccco2)C2C=CS(=O)(=O)C2)cc1 (stereo not drawn),1,15,0,0,-4,-7
COc1cc(/C=C2\CC/C(=C\c3cc(OC)c(O)c(OC)c3)C2=O)cc(OC)c1O,1,-2,-10,3,19*,-55
COc1ccc(-c2noc(CN(C)Cc3ccccc3)n2)c(OC)c1OC,.,-2,.,.,.,.
CCC(C(=O)OCC(=O)Nc1ccc(Cl)c(S(=O)(=O)N(C)C)c1)c1ccccc1 (stereo not drawn),2,8,0,5,-3,59*
CCOC(=O)N1CCN(C(=O)CCNS(=O)(=O)c2cc(Br)cnc2N)CC1,86*,.,18,-2,-6,7
COc1ccc(/C=N/OCC(=O)Nc2ccc3c(c2)OCO3)c(OC)c1,0,.,1,-1,-4,56*
CNC(=O)COC(=O)c1cc2c(C)nn(-c3ccc(F)cc3)c2s1,0,.,-3,-1,-11,-46
CCN1C(=O)[C@H]2[C@@H](c3ccc(-c4ccc(Cl)c(Cl)c4)c(OC)c3)N[C@@](Cc3ccccc3)(C(=O)OC)[C@H]2C1=O,.,11,.,.,.,.
Cc1ccccc1OCCNC(=O)c1ccc2ccccc2n1,2,.,1,9.6*,-2,18
COc1ccc(OCCn2nnc(-c3ccc(Cl)cc3)n2)cc1,-1,.,1,16*,-7,-10
